Screens as filed in PubChem BioAssay.
DTT redox prof: compounds producing H2O2 with reducing agent – biochemical, NIH compound library profiling, artefact control for MLSCN library redox annotation, primary screen | DTT-dependent redox cycling H2O2, phenol red/HRP absorbance; 100% = 100 µM peroxide control, 0% = buffer | activation, % at 10 µM | hit rate 0.03% among 200,000 | AID 878;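 active means activation of at least 50% relative to the plate's high and low controls in the primary single-dose screen; inactive means activation below 50%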;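 further: compound incubated with DTT at 0.8 mM final as the reducing agent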
UBC9 SUMO inh: SUMOylation inhibition; HTRF SUMOylation assay, SAE1/SAE2 + UBC9, in vitro; inhibition, % at 35 µM; hit rate 0.36% among 290,000; in the data active means inhibition above about 50%, passing the limit was not always enough
Target sequence (P63279 whole entry, looked up): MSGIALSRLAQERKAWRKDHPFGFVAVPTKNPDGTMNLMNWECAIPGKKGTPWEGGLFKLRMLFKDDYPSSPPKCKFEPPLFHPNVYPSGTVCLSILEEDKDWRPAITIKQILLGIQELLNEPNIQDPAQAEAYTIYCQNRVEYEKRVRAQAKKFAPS
GSTO1 counter: blocks human GSTO1 in RBBP9 counter-screen | recombinant GSTO1, activity-based probe fluorescence polarization | inhibition, % at 5.96 µM | hit rate 1.1% among 300,000 | AID 1974;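 active means inhibition above the campaign mean inhibition plus 3 SD, cut at about 35% in these data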;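 further: 0% = GSTO1-1 with DMSO and 100% = wells lacking GSTO1-1 enzyme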
Target sequence (P78417 whole entry, looked up): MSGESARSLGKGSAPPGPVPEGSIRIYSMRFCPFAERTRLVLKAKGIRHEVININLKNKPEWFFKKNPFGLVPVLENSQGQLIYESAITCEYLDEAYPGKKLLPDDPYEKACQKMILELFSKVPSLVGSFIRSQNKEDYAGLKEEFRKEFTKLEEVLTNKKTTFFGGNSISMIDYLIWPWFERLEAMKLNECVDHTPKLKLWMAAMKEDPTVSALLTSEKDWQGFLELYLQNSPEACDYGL
Apaf1 inhib: blocks human Apaf-1 apoptosome activity; O14727; reconstituted apoptosome caspase-3 activity, DEVD-Rh110 fluorescence; inhibition, % at 20 µM; hit rate 0.71% among 330,000; active means inhibition of at least 40% at 20 µM;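 further: plate controls were DMSO wells for no effect and DEVD-CHO caspase inhibitor wells for full effect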
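System: Apoptosome proteins | Medium: Hepes pH 7.5 with detergent and BSA | Also added: Cytochrome c trigger plus (Z-DEVD)2-Rh110 caspase-3 substrate | Incubation: 30 min compound preincubation, 50 min activation, room temperature | Detection: Rhodamine 110 fluorescence at Ex 480/Em 540 nm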
HKDC1 inhibitor: inhibitors of human hexokinase HKDC1; Q2TB90; recombinant HKDC1, G6PDH/diaphorase resazurin coupled fluorescence; inhibition, % at 20 µM; hit rate 0.16% among 340,000; AID 493160;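 active means inhibition above about 35% when tested at 20 µM, limit read from the data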;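 further: plate controls were DMSO wells with enzyme for no effect and DMSO wells lacking enzyme for full effect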
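Assay system: in-house recombinant HK5 (HKDC1) enzyme. Input: HKDC1 at 5 µg/mL. Medium: Tris pH 8.0 buffer with MgCl2, Tween-20, BSA, BME. Dosing: single 20 µM dose. Schedule: 90 min reaction incubation at room temperature, dark. Signal: resazurin-to-resorufin fluorescence via G6PDH and diaphorase coupling, 525/613 nm. Controls: DMSO-enzyme wells negative, buffer-substituted wells positive.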
* marks the source's active call; other numbers are inactive results; . = no result shown. This is a sample that favours compounds with a hit; in the whole collection about 1.4% have one here.

SMILES	DTT redox prof	UBC9 SUMO inh	GSTO1 counter	Apaf1 inhib	HKDC1 inhibitor
O=c1c2cc([N+](=O)[O-])cc([N+](=O)[O-])c2[nH]n1-c1ccccc1	.	-45	11	9	-6
O=C(O)/C(=C\c1ccc(Cl)c([N+](=O)[O-])c1)c1ccc(S(=O)(=O)N2CCCCC2)s1	0	39	62*	7	6
O=C(O)c1cc(N/N=C/C(Cl)=C/c2ccccc2)ccc1Cl	1	12	40*	-21	2
CC(NS(=O)(=O)c1ccccc1)C(=O)Nc1ccc2c(c1)OCCO2 (configuration not stated)	.	7	0	-2	9
Oc1c(Cl)cc(Cl)cc1/C=N/NC(=S)NC1CC2C=CC1C2 (configuration not stated)	.	55*	-30	1	-18
Cc1ccc(Oc2ccc(OCC(=O)NC(CC(C)C)C(=O)O)cc2)cc1 (configuration not stated)	-1	10	38*	-4	4
O=[N+]([O-])c1ccc(Cl)c(NC(=S)N2CCCC2)c1	.	12	0	7	-1
O=C(CNC(=O)c1ccc(Br)cc1)N=Nc1c(O)[nH]c2ccc([N+](=O)[O-])cc12	.	27	19	11	-5
O=C1/C(=C\c2ccco2)CCC/C1=C\c1ccco1	0	52*	6	3	17
COc1ccc(CCNC(=O)CSc2nnc(-c3ccco3)c(-c3ccco3)n2)cc1OC	.	38	33	43*	.
CCC(=O)Nc1cccc(-c2cnc3ccccc3n2)c1	0	-3	-1	-2	5
Cc1ccnc2c1ccc1c(C)ccnc12	.	.	.	44*	28
N#Cc1c(-c2ccccc2)cc(-c2ccco2)c(C#N)c1N	1	53*	.	.	.
CN(C)c1ccc(NC(=O)c2sc(SCC(=O)Nc3ccc(Br)cc3)nc2N)cc1	2	55*	4	-8	-4
Cc1ccccc1-n1c(SCC(=O)N2CCOCC2)nc(O)c(Cc2ccccc2)c1=O	.	13	-1	12	-4
Cc1ccc(OCCCCN2CCc3ccccc3C2)cc1	.	-13	4	-1	-3
Cc1nnc(NC(=O)CSc2nc3ccccc3o2)s1	-1	5	37*	-14	-9
COc1ccc(/C=C/C(=O)OCC(=O)Nc2ccc3[nH]c(=O)[nH]c3c2)cc1OC	.	.	8	-3	3
CCCC(=O)Nc1ccc2oc(-c3cncc(Br)c3)nc2c1	0	52*	0	-6	-1
O=Cc1ccc(Sc2nnc(-c3ccccc3)o2)c([N+](=O)[O-])c1	-1	25	23	18	43*
Cc1ccccc1-c1nnc(SCCOc2ccc3c(C)cc(=O)oc3c2)o1	0	17	36*	26	6
Nc1ccc(O)c(C(=O)O)c1	.	.	76*	.	.
CC(=O)N/N=C/c1c(C)[nH]n(-c2ccccc2)c1=O	0	-6	25	1	-11
O=C(/C=C/c1cccc([N+](=O)[O-])c1)c1ccc([N+](=O)[O-])o1	.	.	19	.	55*
COc1ccc(CC(=O)Nc2sc3c(c2C(N)=O)CCCC3)cc1	.	-5	4	11	5
SMILES	DTT redox prof	UBC9 SUMO inh	GSTO1 counter	Apaf1 inhib	HKDC1 inhibitor
O=C(NN=C1CCCC1)c1ccc(Cl)cc1	.	-3	8	9	1
COC(=O)C1=C(C)N(C)C(=O)NC1c1cc2c(cc1[N+](=O)[O-])OCO2 (configuration not stated)	0	66*	36*	19	1
O=C(COC(=O)C1=NN(c2ccccc2)C(=O)CC1)Nc1ccc([N+](=O)[O-])cc1C(F)(F)F	.	.	.	-12	-3
Cc1ccnc(Nc2nc(-c3ccc(O)cc3O)cs2)c1	.	9	15	1	-9
CN1CCN(S(=O)(=O)c2ccc3c4c(cccc24)C(=O)N3)CC1	0	7	5	8	3
COc1ccc(NC(=O)Nc2nnc(-c3ccncc3)s2)cc1	0	20	-8	4	-6
CC1CCCC(C)N1/N=C/c1ccc(O)c(O)c1 (configuration not stated)	.	1	36*	2	-1
CCCCCCSc1ccc(-c2nc3cc(C)ccn3c2NC2CCCCC2)cc1	.	.	.	47*	6
